pIC50: −log10 of the molar value. ≈ marks a conversion by molar mass, not a printed value. Calls of active or inactive are those of the source. The rule behind the calls is not given here.
Tests used:
[1] = Stability in Balb/c mouse liver S9 fraction assessed as compound remaining at 1 uM incubated for 90 mins in absence of NADPH by LC-MS/MS analysis; type: ADME, tissue-based; conditions: read-out: Stability
Summary of the method: (§1)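 Compound incubated with liver S9 fraction for 90 min without NADPH. Values are mean ± SD, n ≥ 3.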

[2] = Stability in Sprague-Dawley rat liver S9 fraction assessed as compound remaining at 1 uM incubated for 90 mins in absence of NADPH by LC-MS/MS analysis; type: ADME, tissue-based; conditions: read-out: Stability; summary of the method: as §1
[3] = Stability in human liver S9 fraction assessed as compound remaining at 1 uM incubated for 90 mins in absence of NADPH by LC-MS/MS analysis; type: ADME, tissue-based; conditions: read-out: Stability; summary of the method: as §1
[4] = Solubility of the compound in phosphate buffer at pH 7.2 at 10 mg/ml after 24 hrs by UV-HPLC method; type: physicochemical
Summary of the method: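 Solubility measured at pH 7.2. Values are mean ± SD, n = 2.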

Mus musculus [5] = assay: In vivo inhibition of LMP2 in Balb/c mouse assessed as residual activity in blood at 1 mg/kg, iv administered as single bolus dose using PEG300/WFI formulation after 1 hr by ELISA relative to control; type: functional
Summary of the method: (§2)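 Mice dosed intravenously at nominal doses. Blood collected 1 h later and proteasome active-site activity (LMP2, LMP7, β5) measured by ProCISE subunit-specific ELISA. Expressed as % activity remaining relative to control.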

Mus musculus [6] = assay: In vivo inhibition of LMP7 in Balb/c mouse assessed as residual activity in blood at 1 mg/kg, iv administered as single bolus dose using PEG300/WFI formulation after 1 hr by ELISA relative to control; type: functional; summary of the method: as §2
Mus musculus [7] = assay: In vivo inhibition of proteasome beta5 in Balb/c mouse assessed as residual activity in blood at 1 mg/kg, iv administered as single bolus dose using PEG300/WFI formulation after 1 hr by ELISA relative to control; type: functional; summary of the method: as §2
PBMC [8] = assay: Anti-inflammatory activity in human PBMC assessed as inhibition of LPS-induced IL-12/23 p40 production pretreated for 1 hr followed by LPS stimulation measured after 20 hrs; type: functional, cell-based
PBMC [9] = assay: Anti-inflammatory activity in human PBMC assessed as inhibition of LPS-induced TNF-alpha production pretreated for 1 hr followed by LPS stimulation measured after 20 hrs; type: functional, cell-based
PBMC [10] = assay: Anti-inflammatory activity in human PBMC assessed as inhibition of LPS-induced IL-6 production pretreated for 1 hr followed by LPS stimulation measured after 20 hrs; type: functional, cell-based
PBMC [11] = assay: Anti-inflammatory activity in human PBMC assessed as inhibition of LPS-induced GMCSF production pretreated for 1 hr followed by LPS stimulation measured after 20 hrs; type: functional, cell-based
PBMC [12] = assay: Anti-inflammatory activity in human PBMC assessed as inhibition of LPS-induced IL-8 production pretreated for 1 hr followed by LPS stimulation measured after 20 hrs; type: functional, cell-based
PBMC [13] = assay: Anti-inflammatory activity in human PBMC assessed as inhibition of LPS-induced Il-1b production pretreated for 1 hr followed by LPS stimulation measured after 20 hrs; type: functional, cell-based
PBMC [14] = assay: Cytotoxicity against human PBMC assessed as decrease in cell viability by CellTiter-Glo assay; type: cell-based
Summary of the method: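 PBMC viability read out with CellTiter-Glo. IC50 derived from the viability signal.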

[15] = target: T1, Proteasome subunit beta type-9 (Homo sapiens, UniProt P28065); assay: Inhibition of LMP2 in human MOLT4 cell lysate after 1 hr by ELISA
T1 sequence (P28065 whole entry): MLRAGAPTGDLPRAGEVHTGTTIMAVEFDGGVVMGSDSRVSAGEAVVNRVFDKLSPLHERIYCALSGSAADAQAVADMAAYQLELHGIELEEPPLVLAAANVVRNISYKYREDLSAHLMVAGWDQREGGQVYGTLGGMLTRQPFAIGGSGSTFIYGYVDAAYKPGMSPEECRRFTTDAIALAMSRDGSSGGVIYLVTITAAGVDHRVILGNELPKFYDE
Summary of the method: (§3)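 ProCISE subunit-specific ELISA of proteasome catalytic active sites in cell lysate. Values are mean ± SD, n ≥ 2.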

[16] = target: T2, Proteasome subunit beta type-8 (Homo sapiens, UniProt P28062); assay: Inhibition of LMP7 in human MOLT4 cell lysate after 1 hr by ELISA; summary of the method: as §3
T2 sequence (P28062 whole entry): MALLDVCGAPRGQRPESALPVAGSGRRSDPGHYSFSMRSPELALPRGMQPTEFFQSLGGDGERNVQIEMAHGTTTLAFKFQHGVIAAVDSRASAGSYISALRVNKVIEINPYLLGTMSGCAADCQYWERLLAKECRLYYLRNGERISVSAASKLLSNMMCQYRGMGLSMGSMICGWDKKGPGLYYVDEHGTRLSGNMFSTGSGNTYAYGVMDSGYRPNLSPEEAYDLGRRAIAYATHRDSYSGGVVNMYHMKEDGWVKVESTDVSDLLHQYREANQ

[17] = target: T3, Proteasome Macropain subunit MB1 (Homo sapiens, UniProt P28074); assay: Inhibition of proteasome beta5 in human MOLT4 cell lysate after 1 hr by ELISA; summary of the method: as §3
T3 sequence (P28074 whole entry): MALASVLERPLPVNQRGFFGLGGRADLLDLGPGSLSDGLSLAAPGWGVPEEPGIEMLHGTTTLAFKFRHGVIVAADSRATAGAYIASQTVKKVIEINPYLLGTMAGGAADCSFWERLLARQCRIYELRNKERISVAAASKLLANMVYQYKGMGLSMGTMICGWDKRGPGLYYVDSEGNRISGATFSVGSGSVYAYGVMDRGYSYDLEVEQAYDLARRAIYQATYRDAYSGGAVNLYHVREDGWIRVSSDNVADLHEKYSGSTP

[18] = target: T4, Proteasome subunit beta type-10 (Homo sapiens, UniProt P40306); assay: Inhibition of MECL1 in human MOLT4 cell lysate after 1 hr by ELISA
T4 sequence (P40306 whole entry): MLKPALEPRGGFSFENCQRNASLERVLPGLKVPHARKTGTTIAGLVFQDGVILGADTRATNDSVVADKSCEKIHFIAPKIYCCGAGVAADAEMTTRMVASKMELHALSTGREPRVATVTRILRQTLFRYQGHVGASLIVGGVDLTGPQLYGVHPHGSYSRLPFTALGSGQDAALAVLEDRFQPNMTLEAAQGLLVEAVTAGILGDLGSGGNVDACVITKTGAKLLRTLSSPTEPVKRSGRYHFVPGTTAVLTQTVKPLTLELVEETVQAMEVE

Mus musculus [19] = assay: In vivo inhibition of LMP2 in Balb/c mouse assessed as residual activity in blood at 2 mg/kg, iv administered as single bolus dose using 10% EtOH/25% PEG300 formulation after 1 hr by ELISA relative to control; type: functional; summary of the method: as §2
Mus musculus [20] = assay: In vivo inhibition of LMP7 in Balb/c mouse assessed as residual activity in blood at 2 mg/kg, iv administered as single bolus dose using 10% EtOH/25% PEG300 formulation after 1 hr by ELISA relative to control; type: functional; summary of the method: as §2
Mus musculus [21] = assay: In vivo inhibition of proteasome beta5 in Balb/c mouse assessed as residual activity in blood at 2 mg/kg, iv administered as single bolus dose using 10% EtOH/25% PEG300 formulation after 1 hr by ELISA relative to control; type: functional; summary of the method: as §2
Mus musculus [22] = assay: In vivo inhibition of LMP2 in Balb/c mouse assessed as residual activity in blood at 1 mg/kg, iv administered as single bolus dose using 10% EtOH/25% PEG300 formulation after 1 hr by ELISA relative to control; type: functional; summary of the method: as §2
Mus musculus [23] = assay: In vivo inhibition of LMP7 in Balb/c mouse assessed as residual activity in blood at 1 mg/kg, iv administered as single bolus dose using 10% EtOH/25% PEG300 formulation after 1 hr by ELISA relative to control; type: functional; summary of the method: as §2
Mus musculus [24] = assay: In vivo inhibition of proteasome beta5 in Balb/c mouse assessed as residual activity in blood at 1 mg/kg, iv administered as single bolus dose using 10% EtOH/25% PEG300 formulation after 1 hr by ELISA relative to control; type: functional; summary of the method: as §2
Mus musculus [25] = assay: In vivo inhibition of LMP2 in Balb/c mouse kidney at >1 mg/kg, iv administered as single bolus dose using 10% EtOH/25% PEG300 formulation after 1 hr by ELISA relative to control; type: functional
Mus musculus [26] = assay: In vivo inhibition of LMP2 in Balb/c mouse heart at >1 mg/kg, iv administered as single bolus dose using 10% EtOH/25% PEG300 formulation after 1 hr by ELISA relative to control; type: functional
Mus musculus [27] = assay: In vivo inhibition of LMP2 in Balb/c mouse liver at >1 mg/kg, iv administered as single bolus dose using 10% EtOH/25% PEG300 formulation after 1 hr by ELISA relative to control; type: functional
Mus musculus [28] = assay: In vivo inhibition of LMP2 in Balb/c mouse brain at >1 mg/kg, iv administered as single bolus dose using 10% EtOH/25% PEG300 formulation after 1 hr by ELISA; type: functional, organism-based

Row | remaining at 1.5 h, 1 µM [1] [%] | remaining at 1.5 h, 1 µM [2] [%] | remaining at 1.5 h, 1 µM [3] [%] | solubility at 24 h [4] [µg/mL] | pIC50 [15] | pIC50 [16] | pIC50 [17] | pIC50 [18] | Compound | pIC50 (PBMC [8]) | pIC50 (PBMC [9]) | pIC50 (PBMC [10]) | pIC50 (PBMC [11]) | pIC50 (PBMC [12]) | pIC50 (PBMC [13]) | pIC50 (PBMC [14]) | other results
1 | 106 | 23.3 | 8.6 | 461 (≈ 0.794 mM) |  |  |  |  | COc1ccc(C[C@H](NC(=O)[C@H](C)NC(=O)CN2CCOCC2)C(=O)N[C@@H](Cc2ccccc2)C(=O)[C@@]2(C)CO2)cc1 | 6.92 | 6.25 | 6.62 | 6.66 | 5.95 | 5.83 | 5.47 | Activity (Mus musculus [5]): 95%; Activity (Mus musculus [6]): 65.3%; Activity (Mus musculus [7]): 99.8%
2 | 0.4 | 8 | 1.1 | 166 (≈ 0.33 mM) | 6.85 | 5.32 | 4.74 | < 3.60 | COc1ccc(C[C@H](NC(=O)c2cccc(=O)[nH]2)C(=O)N[C@@H](Cc2ccccc2)C(=O)[C@@]2(C)CO2)cc1 | < 5.25 | < 4.60 | < 4.80 | < 4.60 | < 4.60 | < 4.60 | < 4.60 | Activity (Mus musculus [19]): 83%; Activity (Mus musculus [20]): 98.3%; Activity (Mus musculus [21]): 90.7%
3 | 85.1 | 58.8 | 25.3 | 7520 (≈ 18.9 mM) | 6.95 | 4.35 | 4.37 | < 3.60 | C[C@H](NC(=O)c1cccc(=O)[nH]1)C(=O)N[C@@H](Cc1ccccc1)C(=O)[C@@]1(C)CO1 |  |  |  |  |  |  |  | 
4 | 90.9 | 92.3 | 81.5 | 6640 (≈ 16.1 mM) | 7.29 | 5.37 | 5.16 | < 3.60 | C[C@]1(C(=O)[C@H](Cc2ccccc2)NC(=O)[C@H](CO)NC(=O)c2cccc(=O)[nH]2)CO1 | < 5.01 | < 4.60 | < 4.72 | < 4.60 | < 4.60 | < 4.60 | < 4.60 | Activity (Mus musculus [22]): 31.1%; Activity (Mus musculus [23]): 102.5%; Activity (Mus musculus [24]): 101.7%; inhibition (INH) (Mus musculus [25]): >50%; inhibition (INH) (Mus musculus [26]): >50%; inhibition (INH) (Mus musculus [27]): >50%; inhibition (Mus musculus [28]): inactive
